Data: ChEMBL document CHEMBL3352067, “1,8-Naphthyridines IX. Potent anti-inflammatory and/or analgesic activity of a new group of substituted 5-amino[1,2,4]triazolo[4,3-a][1,8]naphthyridine-6-carboxamides, of some their Mannich base derivatives and of one novel substituted …” (Eur J Med Chem, 2014)

Experiments:
Rattus norvegicus [1] = experiment: Antiinflammatory activity in Wistar rat assessed as inhibition of carrageenan-induced paw oedema at 25 mg/kg, po administered 1 hr prior to carrageenan challenge; type: functional
How it was run: (§1)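 Wistar rats (250–300 g, either sex), fasted overnight, dosed by oral gavage with compound suspended in 0.5% methylcellulose; controls got vehicle. Groups of 8–10. 1 h later 0.1 mL 1% carrageenan injected subcutaneously into hind paw plantar surface; paw volume measured by plethysmometer immediately and 3 h later. Inhibition calculated from swelling difference versus controls (control = 100).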

Rattus norvegicus [2] = experiment: Antiinflammatory activity in Wistar rat assessed as inhibition of carrageenan-induced paw oedema at 100 mg/kg, po administered 1 hr prior to carrageenan challenge; type: functional; how it was run: as §1
Mus musculus [3] = experiment: Antinociceptive activity in Swiss mouse assessed as inhibition of acetic acid-induced writhing at 50 mg/kg, po administered 1 hr prior to acetic acid challenge measured for 30 mins; type: functional
How it was run: (§2)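 Swiss mice (25–35 g, either sex), fasted overnight, given compound orally in 0.5% methylcellulose; controls received vehicle; groups of 8–10. Writhes, scored as complete extension of either hind limb, counted over 30 min after injection of the noxious agent. Percent inhibition derived from the difference in writhing between treated and control groups.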

Mus musculus [4] = experiment: Antinociceptive activity in Swiss mouse assessed as inhibition of acetic acid-induced writhing at 25 mg/kg, po administered 1 hr prior to acetic acid challenge measured for 30 mins; type: functional; how it was run: as §2
Mus musculus [5] = experiment: Antinociceptive activity in Swiss mouse assessed as inhibition of acetic acid-induced writhing at 100 mg/kg, po administered 1 hr prior to acetic acid challenge measured for 30 mins; type: functional; how it was run: as §2
Rattus norvegicus [6] = experiment: Antiinflammatory activity in Wistar rat assessed as inhibition of carrageenan-induced paw oedema at 50 mg/kg, po administered 1 hr prior to carrageenan challenge; type: functional; how it was run: as §1
Rattus norvegicus [7] = experiment: Antiinflammatory activity in Wistar rat assessed as inhibition of carrageenan-induced paw oedema at 12.5 mg/kg, po administered 1 hr prior to carrageenan challenge; type: functional; how it was run: as §1
Rattus norvegicus [8] = experiment: Acute gastrolesivity in Wistar rat assessed as stomach lesions at 10 mg/kg, po measured after 5 hrs; type: toxicity, organism-based; set-up: dose 10 mg/kg, route oral; details: in vivo
How it was run: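 Wistar rats (250-300 g, either sex), fasted overnight, dosed by oral gavage in 0.5% methylcellulose (1 mL 100 g^-1); groups of 8-10. Stomachs excised 5 h post-dose, fixed with 2% formalin, opened along greater curvature, examined by stereomicroscope by blinded observer. Read-out: number of rats with gastric damage over number treated.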

Mus musculus [9] = experiment: Sedative activity in Swiss mouse assessed as inhibition of spontaneous locomotor activity at 100 mg/kg, po measured for 30 mins by open-field test; type: organism-based; set-up: dose 100 mg/kg, route oral; details: in vivo, 0.5 h
How it was run: (§3)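 Swiss mice (25-35 g, either sex), fasted overnight, given compound orally by gavage suspended in 0.5% methylcellulose; vehicle controls; groups of 8-10. Spontaneous locomotor activity recorded by videocamera with video-tracking as distance (m) travelled in 30 min; Student's t-test vs controls.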

Mus musculus [10] = experiment: Sedative activity in Swiss mouse assessed as inhibition of spontaneous locomotor activity at 50 mg/kg, po measured for 30 mins by open-field test; type: organism-based; set-up: dose 50 mg/kg, route oral; details: in vivo, 0.5 h; how it was run: as §3
Mus musculus [11] = experiment: Antinociceptive activity in Swiss mouse assessed as inhibition of acetic acid-induced writhing at 12.5 mg/kg, po administered 1 hr prior to acetic acid challenge measured for 30 mins; type: functional; how it was run: as §2
Mus musculus [12] = experiment: Sedative activity in Swiss mouse assessed as inhibition of spontaneous locomotor activity at 25 mg/kg, po measured for 30 mins by open-field test; type: organism-based; set-up: dose 25 mg/kg, route oral; details: in vivo, 0.5 h; how it was run: as §3
Rattus norvegicus [13] = experiment: Antiinflammatory activity in Wistar rat assessed as inhibition of carrageenan-induced paw oedema at 6.25 mg/kg, po administered 1 hr prior to carrageenan challenge; type: functional; how it was run: as §1
Mus musculus [14] = experiment: Sedative activity in Swiss mouse assessed as inhibition of spontaneous locomotor activity at 12.5 mg/kg, po measured for 30 mins by open-field test; type: organism-based; set-up: dose 12.5 mg/kg, route oral; details: in vivo, 0.5 h; how it was run: as §3
Mus musculus [15] = experiment: Antinociceptive activity in Swiss mouse assessed as inhibition of acetic acid-induced writhing at 6.25 mg/kg, po administered 1 hr prior to acetic acid challenge measured for 30 mins; type: functional; how it was run: as §2

Compound: CCNC(=O)c1c(NC(CC)CC)c2cccnc2n2c(C(C)C)nnc12
- inhibition in vivo at 25 mg/kg (Rattus norvegicus [1]): 30%
- inhibition in vivo at 100 mg/kg (Rattus norvegicus [2]): 60%
- inhibition in vivo at 50 mg/kg (Mus musculus [3]): 41%
- inhibition in vivo at 25 mg/kg (Mus musculus [4]): 0%
- inhibition in vivo at 100 mg/kg (Mus musculus [5]): 34%
- inhibition in vivo at 50 mg/kg (Rattus norvegicus [6]): 35%
- inhibition in vivo at 12.5 mg/kg (Rattus norvegicus [7]): 12%

Compound: CCN(CC)C(=O)c1c(NC(C)C)c2cccnc2n2c(CN3CCOCC3)nnc12
- inhibition in vivo at 100 mg/kg (Rattus norvegicus [2]): 0%
- inhibition in vivo at 100 mg/kg (Mus musculus [5]): 0%

Compound: COc1ccc2c(c1)c(CC(=O)O)c(C)n2C(=O)c1ccc(Cl)cc1 [INDOMETHACIN]
- Activity (Rattus norvegicus [8]): Toxic

Compound: CNC(=O)c1c(NC(C)C)c2cccnc2n2c(C(C)C)nnc12
- inhibition in vivo at 100 mg/kg (Rattus norvegicus [2]): 50%
- inhibition in vivo at 50 mg/kg (Mus musculus [3]): 11%
- inhibition in vivo at 100 mg/kg (Mus musculus [5]): 67%
- inhibition in vivo at 50 mg/kg (Rattus norvegicus [6]): 3%
- Activity (Mus musculus [9]): Toxic

Compound: CCN(CC)C(=O)c1c(N2CCN(CCO)CC2)c2cccnc2n2c(C(C)C)nnc12
- Activity (Mus musculus [10]): Toxic
- inhibition in vivo at 100 mg/kg (Rattus norvegicus [2]): 0%
- inhibition in vivo at 50 mg/kg (Mus musculus [3]): 96%
- inhibition in vivo at 25 mg/kg (Mus musculus [4]): 48%
- inhibition in vivo at 100 mg/kg (Mus musculus [5]): 85%
- inhibition in vivo at 12.5 mg/kg (Mus musculus [11]): 13%
- Activity (Mus musculus [12]): Toxic
- Activity (Mus musculus [9]): Toxic

Compound: CCc1nnc2c(C(=O)N(CC)CC)c(N3CCN(C)CC3)c3cccnc3n12
- Activity (Mus musculus [10]): Toxic
- inhibition in vivo at 25 mg/kg (Rattus norvegicus [1]): 22%
- inhibition in vivo at 100 mg/kg (Rattus norvegicus [2]): 39%
- inhibition in vivo at 50 mg/kg (Mus musculus [3]): 81%
- inhibition in vivo at 25 mg/kg (Mus musculus [4]): 10%
- inhibition in vivo at 100 mg/kg (Mus musculus [5]): 95%
- inhibition in vivo at 50 mg/kg (Rattus norvegicus [6]): 29%
- Activity (Mus musculus [9]): Toxic

Compound: CCN1CCN(c2c(C(=O)N(CC)CC)c3nnc(C(C)C)n3c3ncccc23)CC1
- Activity (Mus musculus [10]): Toxic
- inhibition in vivo at 25 mg/kg (Rattus norvegicus [1]): 36%
- inhibition in vivo at 6.25 mg/kg (Rattus norvegicus [13]): 8%
- Activity (Mus musculus [14]): Toxic
- inhibition in vivo at 100 mg/kg (Rattus norvegicus [2]): 31%
- inhibition in vivo at 6.25 mg/kg (Mus musculus [15]): 0%
- inhibition in vivo at 50 mg/kg (Mus musculus [3]): 74%
- inhibition in vivo at 25 mg/kg (Mus musculus [4]): 72%
- inhibition in vivo at 100 mg/kg (Mus musculus [5]): 100%
- inhibition in vivo at 12.5 mg/kg (Mus musculus [11]): 50%
- Activity (Mus musculus [12]): Toxic
- inhibition in vivo at 50 mg/kg (Rattus norvegicus [6]): 35%
- Activity (Mus musculus [9]): Toxic
- inhibition in vivo at 12.5 mg/kg (Rattus norvegicus [7]): 31%
